From ChEMBL document CHEMBL1126038, “3-(2-Carboxyindol-3-yl)propionic acid-based antagonists of the N-methyl-D-aspartic acid receptor associated glycine binding site” (J Med Chem, 1992)

What was measured:
[1] = Ability to compete with […] for rat cortical and hippocampal membrane glutamate binding site.; format: tissue-based, Hippocampus
Procedure, shortened: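 Competition binding against [³H]CPP at the glutamate site, using rat cortical and hippocampal membranes. Values are means of two or more experiments, with standard errors ±10-30% of the mean.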

Glutamate NMDA receptor = test: Ability to compete with [3H]glycine for strychnine-insensitive binding sites on rat cortical and hippocampal membrane; format: tissue-based, Hippocampus
Procedure, shortened: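 Rat cortical plus hippocampal membranes, competing against [³H]glycine at strychnine-insensitive sites. Values are the mean of ≥2 experiments, with SE within 10-30% of the mean.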

[2] = molecular target: Glutamate NMDA receptor (Rattus norvegicus) (UniProt P35439+Q00959+Q00960+Q00961+Q62645+Q8VHN2+Q9R1M7); test: Ratio of the inhibitory activity against […] for rat cortical and hippocampal membrane glutamate binding site to [3H]glycine for rat cortical and hippocampal membrane binding site.; format: tissue-based; conditions: Hippocampus
[3] = molecular target: Glutamate receptor ionotropic, AMPA (Rattus norvegicus, UniProt P19490+P19491+P19492+P19493); test: The compound was evaluated […] for the competitive binding against […] for rat cortical and hippocampal membrane glutamate binding site.
[4] = molecular target: Glutamate receptor ionotropic, kainate; test: The compound was evaluated […] for the competitive binding against [3H]kainate for rat cortical and hippocampal membrane glutamate binding site.
Mus musculus [5] = test: The compound was evaluated in vivo for the anticonvulsant activity in quinolinic acid seizure model (intracerebroventricular), for 5 min drug pretreatment time; format: functional; conditions: central
Procedure, shortened: (§1)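 Mice got test compound in distilled water with a few drops of Tween (1 mL/kg) at set times before icv quinolinic acid (7.7 μg in 5 μL saline). Clonic-tonic seizures were watched for 15 min, and non-convulsing mice counted as protected.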

Mus musculus [6] = test: The compound was evaluated in vivo for the anticonvulsant activity in quinolinic acid + probenecid seizure model (intravenous), for 5 min drug pretreatment time; format: functional
Procedure, shortened: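 Quinolinic acid seizure in mice: probenecid 200 mg/kg ip given 30 min before the test compound. Test compound in distilled water with Tween (1 mL/kg), then icv quinolinic acid (7.7 μg in 5 μL saline). Mice were watched 15 min for clonic-tonic seizures.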

Mus musculus [7] = test: The compound was evaluated in vivo for the anticonvulsant activity in quinolinic acid seizure model (intravenous), for 5 min drug pretreatment time; format: functional; procedure, shortened: as §1
Mus musculus [8] = test: The compound was evaluated in vivo for the anticonvulsant activity in quinolinic acid seizure model (intraperitoneal), for 2 hr drug pretreatment time; format: functional; conditions: ip; procedure, shortened: as §1
Mus musculus [9] = test: The compound was evaluated in vivo for the anticonvulsant activity in audiogenic seizure model (intraperitoneal), for 2 hr drug pretreatment time; format: functional; conditions: ip
Procedure, shortened: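 Male DBA/2J audiogenic-susceptible mice (groups of 6-8) got test compound in methylcellulose, with saline controls by the same route. A 110 dB (12 KHz) sound was given for 30 s. Absence of tonic hindlimb extension counted as protection. ED50 was reported.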

[10] = molecular target: Glutamate receptor ionotropic, NMDA 1 (Rattus norvegicus, UniProt P35439); test: The compound was evaluated for the ability to compete with [3H]glycine for strychnine-insensitive binding sites on rat cortical and hippocampal membrane; format: tissue-based, Hippocampus
Procedure, shortened: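 Rat cortical plus hippocampal membranes, competing against [³H]glycine at strychnine-insensitive sites. […] Values are the mean of ≥2 experiments, with SE within 10-30% of the mean.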

[11] = The compound was evaluated for the ability to compete with […] for rat cortical and hippocampal membrane glutamate binding site.; format: tissue-based, Hippocampus
Procedure, shortened: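 Competition binding against [³H]CPP at the glutamate site, using rat cortical and hippocampal membranes. […] Values are means of two or more experiments, with standard errors ±10-30% of the mean.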

IC50 [1] | IC50 (Glutamate NMDA receptor) | Ratio [2] | SMILES | also measured
34 µM | 27 µM | 1 | O=C(O)CCc1c(C(=O)O)[nH]c2ccccc12 | –
283 µM | 2 µM | 140 | O=C(O)CCc1c(C(=O)O)[nH]c2cc(Cl)ccc12 | –
– | 2.5 µM | – | O=C(O)CCc1c(C(=O)O)[nH]c2cc([N+](=O)[O-])ccc12 | –
– | > 100 µM | – | O=C(O)CCc1c(C(=O)O)[nH]c2ccc3ccccc3c12 | –
– | 0.1 µM | – | O=C(O)CSc1c(C(=O)O)[nH]c2cc(Cl)cc(Cl)c12 | IC50 [3]: > 100 µM; IC50 [4]: > 100 µM
– | 8 µM | – | O=C(O)CCc1c(C(=O)O)[nH]c2cc(C(F)(F)F)ccc12 | –
– | > 100 µM | – | O=C(O)CCc1c(C(=O)O)[nH]c2c1ccc1ccccc12 | –
4200 µM | – | 40 | O=C(O)c1cc2ccccc2[nH]1 [INDOLE-2-CARBOXYLIC ACID] | –
– | 5 µM | – | O=C(O)CCc1c(C(=O)O)[nH]c2cc(F)ccc12 | –
16 µM | 12 µM | 1.6 | O=C(O)CSc1c(C(=O)O)[nH]c2ccccc12 | –
51 µM | 17 µM | 3 | O=C(O)CCc1c(C(=O)O)[nH]c2cccc(F)c12 | –
– | 75 µM | – | O=C(O)CCc1c(C(=O)O)[nH]c2cccc([N+](=O)[O-])c12 | –
25 µM | 23 µM | 2 | O=C(O)CCc1c(C(=O)O)[nH]c2ccc(Cl)cc12 | –
60 µM | – | 10 | O=C(O)CCc1c(C(=O)O)[nH]c2cccc(Cl)c12 | –
71 µM | – | – | O=C(O)c1cc(=O)c2ccccc2[nH]1 [TRANSTORINE] | –
> 1000 µM | > 100 µM | > 1 | O=C(O)CCc1c(C(=O)O)[nH]c2c(Cl)cccc12 | –
– | 13 µM | – | O=C(O)CCc1c(C(=O)O)[nH]c2cccc(C(F)(F)F)c12 | –
> 1000 µM | – | > 150 | O=C(O)c1cc2c(Cl)cc(Cl)cc2[nH]1 | –
– | > 100 µM | – | CS(=O)(=O)Nc1ccc2c(CCC(=O)O)c(C(=O)O)[nH]c2c1 | –
– | > 100 µM | – | COc1cc(OC)c2c(CCC(=O)O)c(C(=O)O)[nH]c2c1 | –
358 µM | 0.17 µM | 2100 CPP/GLY | O=C(O)CCc1c(C(=O)O)[nH]c2cc(Cl)cc(Cl)c12 | IC50 [3]: 273 µM; ED50 (Mus musculus [5]): 1.5 µg; IC50 [4]: 418 µM; ED50 (Mus musculus [6]): 50 mg/kg; ED50 (Mus musculus [7]): > 50 mg/kg; ED50 (Mus musculus [8]): 256 mg/kg; ED50 (Mus musculus [9]): 100 mg/kg
– | 4 µM | – | O=C(O)CCc1c(C(=O)O)[nH]c2cc(F)cc(F)c12 | –
> 100 µM | > 100 µM | – | O=C(O)CCc1cc(C(=O)O)nc2ccccc12 | –
710 µM | 25 µM | 28 | O=C(O)COc1cc(C(=O)O)nc2ccccc12 | –
12 µM | 0.143 µM | 80 | O=C(O)c1cc(O)c2c(Cl)cc(Cl)cc2n1 | –
141 µM | 13 µM | 11 | COc1ccc2c(CCC(=O)O)c(C(=O)O)[nH]c2c1 | –
> 100 µM | 45 µM | > 2 | Cn1c(C(=O)O)c(CCC(=O)O)c2c(Cl)cc(Cl)cc21 | –
– | > 1000 µM | – | O=C(O)CCc1c(C(=O)O)[nH]c2cc(Oc3ccccc3)ccc12 | –
– | – | – | COc1cc(C(=O)O)nc2ccccc12 | IC50 [10]: > 100 µM; IC50 [11]: > 100 µM
